Reference: ChEMBL document CHEMBL4152358, “In vitro and in vivo anti-inflammatory properties of imine resveratrol analogues” (Bioorg Med Chem, 2018)
Calls of active or inactive are those of the source. The rule behind the calls is not given here.

Key:
RAW264.7 [1] = test: Immunomodulatory activity in LPS-stimulated mouse RAW264.7 cells assessed as decrease in MHC-2 expression at 50 uM incubated with LPS for 1 hr followed by compound addition measured after 24 hrs by flow cytometry; assay type: functional, cell-based
Outline: (§1)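 RAW 264.7 cells (4 x 10⁵/well, triplicate) given E. coli LPS 1 µg/mL for 1 h, then treated at 50 µM for 24 h. Cells Fc-blocked with anti-CD16/32 and stained with FITC anti-CD80, anti-CD86 or anti-MHC II (I-A^b). Two independent experiments.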

RAW264.7 [2] = test: Antiinflammatory activity in mouse RAW264.7 cells assessed as inhibition of LPS-induced TNFalpha production by measuring TNFalpha levels incubated with LPS for 1 hr followed by compound addition measured after 48 hrs by ELISA (reference value: 58.6 +/- 7.4 ng/ml); assay type: functional
RAW264.7 [3] = test: Antiinflammatory activity in mouse RAW264.7 cells assessed as inhibition of LPS-induced IL-6 production by measuring IL-6 levels incubated with LPS for 1 hr followed by compound addition measured after 48 hrs by ELISA (reference value: 2.9 +/- 0.3 ng/ml); assay type: functional
J774.A1 = test: Antiinflammatory activity in mouse J774A.1 cells assessed as inhibition of LPS-induced IL-1beta production by measuring IL-1beta levels incubated with LPS for 1 hr followed by compound addition measured after 24 hrs by ELISA (reference value: 382.3 +/- 50 pg/ml); assay type: functional
RAW264.7 [4] = test: Antiinflammatory activity in mouse RAW264.7 cells assessed as inhibition of LPS/IFNgamma-induced NO production by measuring NO levels incubated with LPS/IFNgamma for 1 hr followed by compound addition measured after 48 hrs by Griess assay (reference value: 55 +/- 2.6 microM); assay type: functional
RAW264.7 [5] = test: Antiinflammatory activity in mouse RAW264.7 cells assessed as inhibition of LPS-induced CCL-2 production by measuring CCL-2 levels incubated with LPS for 1 hr followed by compound addition measured after 48 hrs by ELISA (reference value: 12.73 +/- 0.10 ng/ml); assay type: functional
RAW264.7 [6] = test: Immunomodulatory activity in LPS-stimulated mouse RAW264.7 cells assessed as decrease in CD80 expression at 50 uM incubated with LPS for 1 hr followed by compound addition measured after 24 hrs by flow cytometry; assay type: functional, cell-based; outline: as §1
[7] = Antioxidant activity assessed as DPPH radical scavenging activity after 30 mins by spectrophotometric method; assay type: functional
Outline: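 Left 30 min at room temperature in the dark and absorbance read at 510 nm. IC50 taken graphically from the linear range of the concentration versus scavenging plot. Run twice, each in triplicate.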

RAW264.7 [8] = test: Antiinflammatory activity in mouse RAW264.7 cells assessed as inhibition of LPS-induced IL-12 production by measuring IL-12 levels incubated with LPS for 1 hr followed by compound addition measured after 48 hrs by ELISA (reference value: 4839.2 +/- 2.2 pg/ml); assay type: functional
RAW264.7 [9] = test: Antiinflammatory activity in mouse RAW264.7 cells assessed as inhibition of LPS/IFNgamma-induced NO production at 50 uM incubated with LPS/IFNgamma for 1 hr followed by compound addition measured after 48 hrs by Griess assay relative to control; assay type: functional
RAW264.7 [10] = test: Cytotoxicity against mouse RAW264.7 cells assessed as reduction in cell viability at 50 uM after 48 hrs by MTT assay; assay type: cell-based; details: raw264.7, 48 h
Outline: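 RAW264.7 cells seeded at 2 x 10⁵/well and grown 24 h, then exposed to 25 or 50 µM (ethanol ≤1%) for 48 h. MTT 0.5 mg/mL added for 2 h at 37 °C, formazan dissolved in DMSO, OD read at 595 nm. Viability given relative to untreated control, mean SD.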

Peritoneal macrophage = test: Cytotoxicity against C57/BL6 mouse peritoneal macrophages assessed as reduction in cell viability at 50 uM after 48 hrs by MTT assay; assay type: cell-based
Murine T-cell line = test: Antiproliferative activity against Con-A-induced T cells isolated from splenocytes of C57/BL6 mouse at 50 uM incubated with Con-A for 1 hr followed by compound addition measured after 72 hrs by MTT assay; assay type: functional, cell-based
Outline: (§2)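 C57BL/6 splenocytes (1x10⁵/well) cultured in RPMI 1640 with 10% FBS. Stimulated 1 h with Con A 5 µg/mL (T cells) or E. coli LPS 1 µg/mL (B cells) at 37°C, 5% CO₂. Treated at 50 µM and cultured 72 h more, then read by MTT. Expressed as % proliferation relative to untreated stimulated cells.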

Mus musculus [11] = test: Antiinflammatory activity in croton oil-induced Balb/c mouse ear edema model assessed as inhibition of leucocyte infiltration at 0.1 mg/ear administered topically immediately post croton oil treatment and measured after 4 hrs by hematoxylin and eosin staining based light microscopic method; assay type: functional, organism-based
Outline: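 Ear plugs from the 4 h croton oil edema test in Balb/c mice were fixed 24 h in 70% ethanol, kept in 10% formalin, paraffin-embedded and cut at 4 µm. Sections stained with H&E and leucocyte infiltration judged qualitatively by light microscopy at 400x.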

RAW264.7 [12] = test: Immunomodulatory activity in LPS-stimulated mouse RAW264.7 cells assessed as decrease in CD86 expression at 50 uM incubated with LPS for 1 hr followed by compound addition measured after 24 hrs by flow cytometry; assay type: functional, cell-based; outline: as §1
Mus musculus [13] = test: Effect on IL-1beta production in ear tissue of croton oil-induced Balb/c mouse ear edema model at 0.1 mg/ear administered topically immediately post croton oil treatment by ELISA; assay type: functional, organism-based
Outline: (§3)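 Half of each ear plug from the 4 h croton oil edema test (topical 0.1 mg/ear) was homogenized in extraction buffer (BSA 0.5%, PMSF 0.1%, […], EDTA 10mM, aprotinin 20kIU/ml) and spun at 440g for 15 min at 4 °C. IL-1β, IL-6 or CCL-2 in the supernatant measured by ELISA.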

Mus musculus [14] = test: Inhibition of myeloperoxidase activity in ear tissue of croton oil-induced Balb/c mouse ear edema model at 0.1 mg/ear administered topically immediately post croton oil treatment by spectrophotometric method; assay type: functional, organism-based
Outline: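 Ear tissue homogenized in PBS and the pellet resuspended in 0.5% HTAB, then given 3 freeze/thaw cycles. Cleared supernatant mixed 1:1 with 6 mM o-phenylenediamine in 10 mM citrate pH 4.5, with 20% H₂O₂ added. Stopped after 15 min with 1 M H₂SO₄ and read spectrophotometrically.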

Mus musculus [15] = test: Inhibition of CCL-2 production in ear tissue of croton oil-induced Balb/c mouse ear edema model at 0.1 mg/ear administered topically immediately post croton oil treatment by ELISA; assay type: functional, organism-based; outline: as §3
B-cell line = test: Antiproliferative activity against LPS-induced B cells isolated from splenocytes of C57/BL6 mouse at 50 uM incubated with LPS for 1 hr followed by compound addition measured after 72 hrs by MTT assay; assay type: functional, cell-based; outline: as §2
Mus musculus [16] = test: Antiinflammatory activity in Balb/c mouse ear edema model assessed as inhibition of croton oil-induced ear edema at 0.1 mg/ear administered topically immediately post croton oil treatment and measured after 4 hrs relative to control; assay type: functional
Outline: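 Female Balb/c mice 8–10 weeks old (n = 6/group). 20 µL of 2.5% v/v croton oil applied to the inner surface of the right ear, acetone vehicle to the left. Treatment given topically straight after, 0.1 mg/ear in 20 µL, with acetone as negative control. Killed at 4 h and 6 mm plugs taken from both ears. Edema read as right minus left ear plug weight, mean S.D.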

RAW264.7 [17] = test: Cytotoxicity against mouse RAW264.7 cells assessed as reduction in cell viability at >= 100 uM after 48 hrs by MTT assay; assay type: cell-based; details: raw264.7, 48 h
Mus musculus [18] = test: Inhibition of IL-6 production in ear tissue of croton oil-induced Balb/c mouse ear edema model at 0.1 mg/ear administered topically immediately post croton oil treatment by ELISA; assay type: functional, organism-based; outline: as §3

IC50 [7] [µM]	Compound	Activity (RAW264.7 [1])	Activity (RAW264.7 [2]) [ng/mL]	Activity (RAW264.7 [3]) [ng/mL]	Activity (J774.A1) [pg/mL]	Activity (RAW264.7 [4]) [µM]	Activity (RAW264.7 [5]) [ng/mL]	Activity (RAW264.7 [6])	Activity (RAW264.7 [8]) [pg/mL]	Activity (RAW264.7 [10])	Activity (Peritoneal macrophage)	also measured
49.1	Oc1ccc(/C=N/c2ccccc2O)c(O)c1	inactive	44.8	2.3	188.3	14.6	5.5	Active	9.3	–	–	inhibition at 50 µM (RAW264.7 [9]): 90%
–	O=[N+]([O-])c1ccc(N/N=C/c2cc(Br)ccc2O)c([N+](=O)[O-])c1	–	–	–	–	–	–	–	–	Toxic	Toxic	–
65.6	Oc1ccc(/C=C/c2cc(O)cc(O)c2)cc1 [RESVERATROL]	inactive	31	1.6	159.7	44.5	6.6	Active	1036	Non-Toxic	–	Activity (Murine T-cell line): Active; inhibition of leucocyte infiltration (qualitative) (Mus musculus [11]): Active; Activity (RAW264.7 [12]): Active; Activity (Mus musculus [13]): inactive; inhibition (Mus musculus [14]): Active; inhibition (Mus musculus [15]): inactive; Activity (B-cell line): Active; inhibition (INH) (Mus musculus [16]): 40%; inhibition at 50 µM (RAW264.7 [9]): 25%; Activity (RAW264.7 [17]): Toxic; inhibition (Mus musculus [18]): inactive
–	O=[N+]([O-])c1ccc(/C=N/c2ccccc2S)cc1	–	–	–	–	–	–	–	–	Toxic	Toxic	–
–	C[C@@H]1C[C@H]2[C@@H]3CCC4=CC(=O)C=C[C@]4(C)[C@@]3(F)[C@@H](O)C[C@]2(C)[C@@]1(O)C(=O)CO [DEXAMETHASONE]	–	–	–	–	–	–	–	–	–	–	inhibition of leucocyte infiltration (qualitative) (Mus musculus [11]): Active; inhibition (INH) (Mus musculus [16]): 90%
–	COc1ccc(/C=N/Nc2ccccc2)c(O)c1	–	–	–	–	–	–	–	–	Toxic	Toxic	–
34.1	O=C(O)c1ccccc1/C=N/c1ccccc1O	inactive	57.4	2.3	76.7	22.6	6.1	inactive	34	–	–	Activity (Murine T-cell line): Active; Activity (B-cell line): Active
